GPR7 antag: blocks human GPR7 receptor signaling; P48145; GPR7-expressing cells, fluorescence antagonist assay; inhibition, % at 4.4 µM; 290,000 tested, 1.1% active; AID 1861; in the data active = inhibition above about 16%, passing the limit was not always enough;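 also: cells stimulated with the agonist NPW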
MPTP inh: inhibitors of mitochondrial permeability transition pore | 360,000 tested, 1.4% active | isolated mouse mitochondria, Ca2+ swelling absorbance, 30 min | inhibition, % at 10 µM;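 active = inhibition of 50% or more, scaled per plate between neutral and stimulator controls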
CHO parental Ca: counter-screen: ATP calcium response change in parental CHO cells. inhibition, % at 5.6 µM. parental CHO-K1, ATP-induced calcium, Fluo-8 fluorescence. 330,000 tested, 0.63% active;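 active = inhibition above that plate's mean sample inhibition plus 3 SD, cut at about 26% in these data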
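test system = CHO parental line | reagent = ATP stimulus | measured by = intracellular calcium via Fluo-8 no-wash fluorescent dye | control set = ATP and no-ATP DMSO wells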
OX1R antag-1: antagonists of human orexin 1 receptor (OX1R). O43613. OX1R-expressing cells, FRET antagonist read-out. inhibition, % at 6.6 µM. 330,000 tested, 1.8% active; in the data active = inhibition mostly above about 38%, no sharp cut-off; inactive = mostly below about 40%
Target sequence (O43613 whole entry, looked up): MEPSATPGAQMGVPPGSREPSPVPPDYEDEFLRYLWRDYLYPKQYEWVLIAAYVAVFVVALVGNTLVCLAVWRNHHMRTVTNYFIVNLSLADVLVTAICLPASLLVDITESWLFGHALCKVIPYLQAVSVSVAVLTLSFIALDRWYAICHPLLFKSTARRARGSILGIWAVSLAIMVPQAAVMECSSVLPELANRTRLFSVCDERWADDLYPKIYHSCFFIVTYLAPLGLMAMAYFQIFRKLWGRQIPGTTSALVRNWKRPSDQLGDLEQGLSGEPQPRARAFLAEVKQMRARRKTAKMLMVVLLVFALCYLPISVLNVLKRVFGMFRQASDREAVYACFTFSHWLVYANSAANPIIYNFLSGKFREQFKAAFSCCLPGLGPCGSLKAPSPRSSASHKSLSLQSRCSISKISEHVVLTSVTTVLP
OX1R antag-2: antagonists of human orexin 1 receptor; CHO/OX1R cells, Fluo-8 calcium fluorescence, orexin A; 330,000 tested, 0.43% active; inhibition, % at 5 µM; O43613;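 active = inhibition above its plate's threshold, mean inhibition of all tested compounds on the plate plus 3 SD, cut at about 37% in these data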
OX1R Ca confirm: confirmation of human orexin 1 receptor antagonists; shares compounds with OX1R antag-2; 1,100 tested, 38% active; inhibition, % at 5 µM; CHO/OX1R cells, orexin A calcium Fluo-8 fluorescence; in the data active = inhibition above about 29%
CHO Ca counter: counter-screen for OX1R antagonists: effect in parental CHO cells; shares compounds with OX1R antag-2; parental CHO-K1, ATP-induced calcium, Fluo-8 fluorescence; inhibition, % at 5.6 µM; 1,100 tested, 9.3% active; AID 492965;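 active = inhibition above a per-plate limit, the mean inhibition of that plate's test compounds plus 3 SD, cut at about 25% in these data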
OX1R HTRF confirm: OX1R (human) antagonism, HTRF confirmed | 1,800 tested, 49% active | OX1R-expressing cells, HTRF antagonist assay | inhibition, % at 6.6 µM | shares compounds with OX1R antag-1; in the data active = inhibition above about 55%;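 also: CHO cells expressing OX1R stimulated with orexin A at about EC80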
CHO-K1 HTRF: signal in parental CHO-K1 cells, OX1R antagonist counter-screen. shares compounds with OX1R antag-1. HTRF counterscreen. inhibition, % at 6.6 µM. 1,800 tested, 48% active. AID 493232; in the data active = inhibition above about 17%
Large screens that a line does not name were inactive (follow-up assays come after a bar, where shown). A selection: hits, their analogues and other compounds. The true share with any hit is near 3.8%.

O=C(Nc1ccccc1)C1C(c2ccccc2)C1(Cl)Cl (configuration not stated)	none
COc1ccc2c(c1)[nH]c(=O)c1sc3ccccc3c12	OX1R antag-1 71.4 | OX1R Ca confirm 39.0 | CHO Ca counter inactive | OX1R HTRF confirm 92.3 | CHO-K1 HTRF inactive
N#CCC(=O)Nc1ccc(C(=O)Nc2ccc3c(c2)OCO3)cc1	OX1R antag-1 67.3, OX1R antag-2 67.0 (no result: GPR7 antag) | OX1R Ca confirm inactive | CHO Ca counter inactive | OX1R HTRF confirm inactive | CHO-K1 HTRF inactive
Cc1cccc(C)c1-n1nnnc1C(c1ccccc1)N1CCN(C/C=C/c2ccccc2)CC1 (configuration not stated)	none (no result: GPR7 antag, CHO parental Ca, OX1R antag-1, OX1R antag-2)
Cn1c2ccccc2c2cc(/C=N/NC(=O)c3ccc(O)cc3O)ccc21	OX1R antag-1 91.5 | OX1R Ca confirm inactive | CHO Ca counter 25.0 | OX1R HTRF confirm 73.3 | CHO-K1 HTRF inactive
COCc1cc(C)nc(SCc2ccccc2Cl)c1C#N	none
N#CCC(=O)Nc1ccc(C(=O)Nc2cccnc2)cc1	OX1R antag-1 90.7 | OX1R Ca confirm inactive | CHO Ca counter inactive | OX1R HTRF confirm inactive | CHO-K1 HTRF inactive
Oc1ccccc1-c1nc(NCC2CCCO2)c2ccccc2n1 (configuration not stated)	OX1R antag-1 96.7, OX1R antag-2 63.2 | OX1R Ca confirm 44.2 | CHO Ca counter inactive | OX1R HTRF confirm 87.8 | CHO-K1 HTRF inactive
CN(c1ccccc1)S(=O)(=O)c1cccc(Cl)c1Cl	none
COc1cc(NC(=O)CSCc2cnn(-c3ccccc3)c2-n2cccc2)cc(OC)c1	OX1R antag-1 78.0, OX1R antag-2 49.7 | OX1R Ca confirm inactive | CHO Ca counter inactive | OX1R HTRF confirm 89.1 | CHO-K1 HTRF inactive
CC(O)(c1cccc(F)c1)c1nc(-c2ccc(S(C)(=O)=O)cc2)cs1 (configuration not stated)	none (no result: GPR7 antag, CHO parental Ca, OX1R antag-1, OX1R antag-2)
CCOC(=O)C1=C(COC(=O)c2cc(Br)c(Br)s2)NC(=O)NC1C (configuration not stated)	OX1R antag-1 49.3 (no result: GPR7 antag) | OX1R Ca confirm inactive | CHO Ca counter inactive | OX1R HTRF confirm inactive | CHO-K1 HTRF inactive
CCNC(=O)CC1C(=O)N(c2cccc(C)c2)C(=O)N1CCC(C)C (configuration not stated)	none
CC(=O)c1ccc(NC(=O)NCc2ccc(F)cc2)cc1	none
CN(Cc1ccccc1C#N)S(=O)(=O)c1cccs1	none
CC(=O)Nc1ccc(NC(=O)c2ccc(S(=O)(=O)N(C)c3ccccc3)cc2)cc1	none (no result: GPR7 antag)
O=C(NCCCn1ccnc1)c1cccc(S(=O)(=O)NCc2ccccc2)c1	none
COc1ccc(CCNc2cc(C)[nH]c(=O)c2)cc1OC	OX1R antag-1 44.8 | OX1R Ca confirm inactive | CHO Ca counter inactive | OX1R HTRF confirm inactive | CHO-K1 HTRF inactive
O=C(NN=Cc1ccc(O)cc1)c1ccccc1NS(=O)(=O)c1cccs1	none (no result: GPR7 antag)
CC(C)C(NS(=O)(=O)c1cccc2nsnc12)C(=O)N1CCn2c1nc1ccccc12 (configuration not stated)	OX1R antag-1 134.1 | OX1R Ca confirm inactive | CHO Ca counter inactive | OX1R HTRF confirm 92.2 | CHO-K1 HTRF inactive
Cc1ccc(-c2c(C)sc(NC(=O)C3C4CCC(O4)C3C(=O)O)c2C(=O)OC(C)C)cc1 (configuration not stated)	OX1R antag-1 77.7, OX1R antag-2 51.5 | OX1R Ca confirm inactive | CHO Ca counter inactive | OX1R HTRF confirm 60.1 | CHO-K1 HTRF inactive
Cc1nn(-c2ccccc2)c(C)c1/C=N/NC(=O)c1cc(-c2ccccc2)n[nH]1	OX1R antag-1 97.8, OX1R antag-2 87.4 | OX1R Ca confirm 63.7 | CHO Ca counter inactive | OX1R HTRF confirm 80.8 | CHO-K1 HTRF inactive
CC(=O)NN1C(=O)/C(=C\c2ccc(O)cc2)SC1=S	none
CCN(CC)S(=O)(=O)c1ccc(C(=O)O)cc1	none
CCN1CCN(C(=O)Cn2ncc3c2-c2ccccc2OC3)CC1	none
COCCN(CCOC)S(=O)(=O)c1ccc(NC(=O)c2cnccn2)cc1	none
O=C(Nc1ccc2c(c1)N(S(=O)(=O)c1cccs1)CCC2)c1c(F)cccc1F	OX1R antag-1 68.6 (no result: GPR7 antag) | OX1R Ca confirm 37.2 | CHO Ca counter inactive | OX1R HTRF confirm 65.8 | CHO-K1 HTRF inactive
CC(C)(O)c1cc2ccc(C#Cc3ccsc3)cc2c(=O)o1	OX1R antag-1 70.8, OX1R antag-2 59.7 (no result: GPR7 antag) | OX1R Ca confirm 36.4 | CHO Ca counter inactive | OX1R HTRF confirm 82.5 | CHO-K1 HTRF inactive
CCOc1cc(C(=S)N2CCOCC2)cc(Br)c1OS(=O)(=O)c1ccccc1	OX1R antag-1 47.4 | OX1R Ca confirm 51.6 | CHO Ca counter inactive | OX1R HTRF confirm 62.1 | CHO-K1 HTRF inactive
CC1CCN(S(=O)(=O)N2CCC(C(=O)NCc3ccc(F)cc3Cl)CC2)CC1	none (no result: GPR7 antag, CHO parental Ca, OX1R antag-1, OX1R antag-2)
O=c1oc(CCCO)cc2ccc(C#Cc3ccsc3)cc12	OX1R antag-1 41.5, OX1R antag-2 54.8 (no result: GPR7 antag) | OX1R Ca confirm inactive | CHO Ca counter inactive | OX1R HTRF confirm inactive | CHO-K1 HTRF inactive
COc1ccc(NC(=O)Nc2ccc3c(c2)CCC3)cc1OC	none
O=C(COc1ccccc1F)Nc1cc(S(=O)(=O)Nc2cccc(Cl)c2)ccc1O	OX1R antag-1 40.1, OX1R antag-2 75.0 (no result: GPR7 antag) | OX1R Ca confirm 42.3 | CHO Ca counter inactive | OX1R HTRF confirm 61.3 | CHO-K1 HTRF inactive
Cc1cc(NC(=O)CSc2nc3ccccc3[nH]2)n(-c2ccccc2)n1	OX1R antag-1 59.9, OX1R antag-2 60.7 | OX1R Ca confirm inactive | CHO Ca counter inactive | OX1R HTRF confirm 61.9 | CHO-K1 HTRF inactive
Cc1ccc(N2C(=O)[C@@H]3Cc4ccccc4CN3C2=O)cc1	none
Cc1ccc2nc(SCC(=O)c3c(C)[nH]c4ccccc34)[nH]c2c1	OX1R antag-1 88.9 | OX1R Ca confirm 29.4 | CHO Ca counter inactive | OX1R HTRF confirm 78.3 | CHO-K1 HTRF inactive
CC(=C/c1ccccc1)/C=C1/SC(N2CCOCC2)=NC1=O	OX1R antag-1 108.1, OX1R antag-2 84.8 | OX1R Ca confirm 79.6 | CHO Ca counter inactive | OX1R HTRF confirm 101.2 | CHO-K1 HTRF inactive
CC(C)c1ccc(Nc2nnns2)cc1	none
Cc1ccc(Nc2nc(N)nc(CSC(=S)N3CCOCC3)n2)cc1	none
CCOC(=O)C1=C(COC(=O)/C=C/c2cccc(OC)c2)NC(=O)NC1C (configuration not stated)	OX1R antag-1 72.7 | OX1R Ca confirm 31.1 | CHO Ca counter inactive | OX1R HTRF confirm inactive | CHO-K1 HTRF inactive
COc1ccc(S(=O)(=O)N2CCCCCC2)cc1NC(=O)CCNC(=O)c1ccccc1Cl	none (no result: GPR7 antag, CHO parental Ca, OX1R antag-1, OX1R antag-2)

Compound activity from PubChem.
